Laboratory results: ChEMBL document CHEMBL1811865, “NSAID-derived γ-secretase modulation requires an acidic moiety on the carbazole scaffold” (Bioorg Med Chem, 2011)
Calls of active or inactive are those of the source. No cut-off for these calls is given here.

How the values were obtained:
[1] = target: T1, Gamma-secretase (Homo sapiens) (UniProt Q96BI3+Q9NZ42+Q8WW43+P49768+Q92542+P49810); assay: Modulation of gamma-secretase activity in human H4 cells expressing APP695 assessed as increase in amyloid beta40 production at 100 uM after 20 to 24 hrs by liquid phase electrochemiluminescence assay; type: cell-based
Outline: (§1)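 Aβ-lowering assay in H4 APPΔ9 cells. Secreted Aβ isoforms (Aβ38, Aβ40, Aβ42) were quantified by liquid phase electrochemiluminescence (LPECL). Dose-response testing was capped at 100 μM to avoid micelle formation by the amphiphilic acids. EC50 values were derived from the curves, and the response at 100 μM was reported where EC50 could not be determined.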

[2] = target: T1, Gamma-secretase (Homo sapiens); assay: Modulation of gamma-secretase activity in human H4 cells expressing APP695 assessed as increase in amyloid beta38 production at 100 uM after 20 to 24 hrs by liquid phase electrochemiluminescence assay; type: cell-based; outline: as §1
Gamma-secretase [3] = assay: Modulation of gamma-secretase activity in human H4 cells expressing APP695 assessed as increase in amyloid beta42 production after 20 to 24 hrs by liquid phase electrochemiluminescence assay; type: cell-based; outline: as §1
H4 [4] = assay: Cytotoxicity against human H4 cells assessed as cell viability by MTS assay; type: cell-based
Outline: (§2)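 Viability of H4 APPΔ9 cells was read by a colorimetric cell proliferation assay based on bioreduction of MTS (Owen's reagent) to formazan.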

H4 [5] = assay: Cytotoxicity against human H4 cells assessed as cell viability at 80 uM by MTS assay; type: cell-based; conditions: h4, 80 µM; outline: as §2
Gamma-secretase [6] = assay: Modulation of gamma-secretase activity in human H4 cells expressing APP695 assessed as increase in amyloid beta38 production after 20 to 24 hrs by liquid phase electrochemiluminescence assay; type: cell-based; outline: as §1
Gamma-secretase [7] = assay: Modulation of gamma-secretase activity in human H4 cells expressing APP695 assessed as increase in amyloid beta40 production after 20 to 24 hrs by liquid phase electrochemiluminescence assay; type: cell-based; outline: as §1
H4 [8] = assay: Cytotoxicity against human H4 cells assessed as cell viability at 160 uM by MTS assay; type: cell-based; conditions: h4, 160 µM; outline: as §2
[9] = Ratio of AUC in plasma to AUC in cerebrospinal fluid in rat; type: ADME, CSF/Plasma; conditions: in vivo
H4 [10] = assay: Cytotoxicity against human H4 cells assessed as cell viability at 20 uM by MTS assay; type: cell-based; conditions: h4, 20 µM; outline: as §2
Mus musculus = assay: Antialzheimer activity in APP Swedish mutant transgenic C57/BLg mouse assessed as change in amyloid beta42 level in brain at 10 mg/kg, po after 5 hrs; type: functional, organism-based; parameters: dose 10 mg/kg
[11] = Ratio of AUC in brain to AUC in plasma in APP Swedish mutant transgenic C57/BLg mouse at 10 mg/kg, po after 5 hrs; conditions: in vivo

| Structure (SMILES) | Activity [1] | Activity [2] | Activity (H4 [4]) | IC50 (Gamma-secretase [3]) | also measured |
| --- | --- | --- | --- | --- | --- |
| CCCCCCCCn1c2ccc(Cl)cc2c2ccc(C(C)C(=O)OCC)cc21 (configuration not stated) | inactive | inactive | – | – | EC50 (Gamma-secretase [3]): 21 µM |
| CCCCCCCCn1c2ccc(Cl)cc2c2ccc(C(C)C(=O)OCc3ccccc3)cc21 (configuration not stated) | inactive | inactive | Non-toxic | > 80 µM | – |
| CCCCCCCCn1c2ccc(Cl)cc2c2ccc(C(C)CO)cc21 (configuration not stated) | inactive | inactive | – | – | Activity (H4 [5]): Toxic; EC50 (Gamma-secretase [3]): 21 µM |
| CCCCCCCCn1c2ccccc2c2ccc(OCC(=O)OCC)cc21 | inactive | inactive | – | 31 µM | – |
| CCCCCCCCn1c2ccccc2c2ccc(OC3=C(O)CNC3=O)cc21 | – | – | Non-toxic | 28 µM | EC50 (Gamma-secretase [6]): 8 µM; IC50 (Gamma-secretase [7]): 72 µM |
| CCCCCCCCn1c2ccccc2c2cc(C=O)c(OCC(=O)OC)cc21 | inactive | inactive | Non-toxic | 89 µM | – |
| CCCCCCCCn1c2ccccc2c2ccc(OCCO)cc21 | inactive | inactive | Non-toxic | > 40 µM | – |
| CCCCCCCCn1c2ccc(Cl)cc2c2ccc(CC)cc21 | inactive | inactive | – | – | EC50 (Gamma-secretase [3]): 50 µM |
| CCCCCCCCn1c2ccccc2c2ccc(Oc3ccccc3C(=O)O)cc21 | – | – | Non-toxic | 38 µM | EC50 (Gamma-secretase [6]): 23 µM; IC50 (Gamma-secretase [7]): > 80 µM |
| CCCCCCCCn1c2ccccc2c2ccc(OCC(N)=O)cc21 | inactive | inactive | – | 104 µM | Activity (H4 [8]): Toxic |
| CCCCCCCCn1c2ccccc2c2ccc(OCC(=O)OC(C)(C)C)cc21 | inactive | inactive | Non-toxic | – | EC50 (Gamma-secretase [3]): 19 µM |
| CCCCCCCCn1c2ccccc2c2ccc(OCC(O)C(F)(F)F)cc21 (configuration not stated) | inactive | inactive | – | – | EC50 (Gamma-secretase [3]): 12 µM |
| CCCCCCCCn1c2ccccc2c2cc(CCC(=O)O)c(OCC(=O)O)cc21 | inactive | inactive | – | > 80 µM | – |
| CCCCCCCCn1c2ccccc2c2ccc(OCC#N)cc21 | – | – | – | 252 µM | IC50 (Gamma-secretase [6]): 74 µM; IC50 (Gamma-secretase [7]): 105 µM |
| CCCCCCCCn1c2ccccc2c2ccc(OC3=C(O)C(Cc4ccccc4)N(Cc4ccc5c(c4)OCO5)C3=O)cc21 (configuration not stated) | – | – | – | 24 µM | Activity (H4 [5]): Toxic; IC50 (Gamma-secretase [6]): 31 µM; IC50 (Gamma-secretase [7]): 32 µM |
| CCCCCCCCn1c2ccc(Cl)cc2c2ccc(C(C)C(=O)OC)cc21 (configuration not stated) | inactive | inactive | – | – | EC50 (Gamma-secretase [3]): 15 µM |
| CCCCCCCCn1c2ccccc2c2ccc(OCCN)cc21 | – | – | Non-toxic | – | IC50 (Gamma-secretase [6]): > 80 µM; IC50 (Gamma-secretase [7]): > 80 µM; EC50 (Gamma-secretase [3]): > 80 µM |
| CCCCCCCCn1c2ccccc2c2ccc(OCCS(=O)(=O)O)cc21 | inactive | inactive | – | > 80 µM | – |
| CCCCCCCCn1c2ccccc2c2cc(C=O)c(OCC(=O)O)cc21 | inactive | inactive | – | 32 µM | Activity (H4 [5]): Toxic |

| Structure (SMILES) | Activity [1] | Activity [2] | Activity (H4 [4]) | IC50 (Gamma-secretase [3]) | also measured |
| --- | --- | --- | --- | --- | --- |
| CCCCCCCCn1c2ccccc2c2ccc(OCc3nn[nH]n3)cc21 | – | – | – | 113 µM | IC50 (Gamma-secretase [6]): 165 µM; IC50 (Gamma-secretase [7]): 102 µM |
| CCCCCCCCn1c2ccccc2c2ccc(OCC(=O)OCC(C)C)cc21 | inactive | inactive | Non-toxic | > 80 µM | – |
| CCCCCCCCn1c2ccccc2c2ccc(OCCP(=O)(OCC)OCC)cc21 | inactive | inactive | – | – | Activity (H4 [5]): Toxic; EC50 (Gamma-secretase [3]): 13 µM |
| CC(C(=O)O)c1ccc(-c2ccccc2)c(F)c1 (configuration not stated) [FLURBIPROFEN] | – | – | – | – | Ratio AUC [9]: 5.31 |
| CCCCCCCCn1c2ccccc2c2ccc(OCCC(=O)O)cc21 | – | – | Non-toxic | > 80 µM | EC50 (Gamma-secretase [6]): > 80 µM; IC50 (Gamma-secretase [7]): > 80 µM |
| CCCCCCCCn1c2ccccc2c2ccc(O)cc21 | inactive | inactive | – | > 80 µM | – |
| CCCCCCCCn1c2ccccc2c2ccc(OCCN(C)C)cc21 | inactive | inactive | – | – | Activity (H4 [10]): Toxic; EC50 (Gamma-secretase [3]): > 10 µM |
| CCCCCCCCCCn1c2ccc(Cl)cc2c2ccc(C(C)C(=O)O)cc21 (configuration not stated) | – | – | – | – | Activity (Mus musculus): inactive; Ratio AUC [11]: < 0.1 |
| CCCCCCCCn1c2ccc(Cl)cc2c2ccc(C(C)C(=O)NS(C)(=O)=O)cc21 (configuration not stated) | inactive | inactive | – | – | EC50 (Gamma-secretase [3]): 32 µM |
| CCCCCCCCn1c2ccccc2c2ccc(OCCN(C(=O)C(F)(F)F)C(=O)C(F)(F)F)cc21 | inactive | inactive | Non-toxic | > 80 µM | – |
| CCCCCCCCn1c2ccccc2c2ccc(OCC(=O)O)cc21 | – | – | – | 19 µM | EC50 (Gamma-secretase [6]): 24 µM |
| CCCCCCCCn1c2ccccc2c2ccc(OC(C)(C)C(=O)O)cc21 | – | – | – | > 40 µM | Activity (H4 [5]): Toxic; EC50 (Gamma-secretase [6]): > 40 µM; IC50 (Gamma-secretase [7]): > 40 µM |
| CCCCCCCCn1c2ccccc2c2ccc(OCC(=O)OC(C)C)cc21 | inactive | inactive | – | – | EC50 (Gamma-secretase [3]): 49 µM |
| CCCCCCCCn1c2ccccc2c2ccc(OCC(=O)OC)cc21 | inactive | inactive | Non-toxic | 27 µM | – |
| CCCCCCCCn1c2ccccc2c2ccc(OCCNC=O)cc21 | inactive | inactive | Non-toxic | > 80 µM | – |
| CCCCCCCCn1c2ccccc2c2cc(CO)c(OCCO)cc21 | inactive | inactive | – | 80 µM | – |
| CCCCCCCCn1c2ccccc2c2ccc(OC3=C(O)COC3=O)cc21 | – | – | Non-toxic | 37 µM | EC50 (Gamma-secretase [6]): 21 µM; IC50 (Gamma-secretase [7]): > 80 µM |
| CCCCCCCCn1c2ccc(Cl)cc2c2ccc(C(C)C(=O)O)cc21 (configuration not stated) | – | – | – | 6.9 µM | IC50 (Gamma-secretase [6]): 100 µM; IC50 (Gamma-secretase [7]): > 40 µM |
